According to ChEMBL document CHEMBL1124709, “Synthesis and antiviral activity of 3'-heterocyclic substituted 3'-deoxythymidines” (1990):

Key:
Format in all cases: functional
C3H/3T3 [1] = assay: Minimum cytotoxic concentration required to inhibit MSV-induced transformation of C3H/3T3 cells; details: Mus musculus
In short: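 Murine embryo fibroblast C3H/3T3 cells examined under the microscope. The value is the minimum concentration at which an alteration of normal cell morphology was seen.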

MT4 [2] = assay: Cytotoxic dose required to reduce the viability of normal uninfected MT-4 cells by 50%; details: Homo sapiens, read-out: CD50 (the source's name)
MT4 [3] = assay: Effective dose of compound required to achieve 50% protection of MT-4 cells against the cytopathic effect of HIV; details: Homo sapiens, read-out: ED50 (the source's name)
In short: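 HIV-1 strain HTLV-III_B in human MT-4 cells; the read-out is inhibition of virus-induced cytopathic effect. ED50 is the dose giving 50% protection of the cells.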

C3H/3T3 [4] = assay: Inhibitory effect on MSV-induced transformation of C3H/3T3 cells; details: Mus musculus, read-out: ED50 (the source's name)
In short: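 Murine embryo fibroblast C3H/3T3 cells infected with Moloney murine sarcoma virus; the read-out is inhibition of virus-induced cell transformation.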

Compound	MCC (C3H/3T3 [1]) [µM]	CC50 (MT4 [2]) [µM]	EC50 (MT4 [3]) [µM]	EC50 (C3H/3T3 [4]) [µM]
Cc1cn([C@H]2C[C@@H](n3cccc3)[C@@H](CO)O2)c(=O)[nH]c1=O	> 100	> 500	201	91
Cc1cn([C@H]2C[C@@H](n3ccnc3)[C@@H](CO)O2)c(=O)[nH]c1=O	> 100	> 500	> 500	> 100
Cc1cn([C@H]2C[C@@H](n3cccn3)[C@@H](CO)O2)c(=O)[nH]c1=O	> 100	> 500	> 500	> 100
Cc1cn([C@@H]2O[C@H](CO)[C@H](n3cccn3)C2O)c(=O)[nH]c1=O (stereo partly drawn)	> 100	> 100	> 100	> 100
Cc1cn([C@H]2C[C@@H](n3cnnc3)[C@@H](CO)O2)c(=O)[nH]c1=O	> 100	4.8	> 5	> 100
Cc1cn([C@H]2C[C@@H](n3ccnn3)[C@@H](CO)O2)c(=O)[nH]c1=O	> 100	> 500	> 500	> 100
Cc1cn([C@H]2C[C@@H](NC=O)[C@@H](CO)O2)c(=O)[nH]c1=O	> 100	66	> 100	> 100
Cc1cn([C@@H]2O[C@H](CO)[C@@H](O)C2n2cncn2)c(=O)[nH]c1=O (stereo partly drawn)	> 100	> 500	> 500	> 100
Cc1cn([C@@H]2O[C@H](CO)[C@H](n3ccnc3)C2O)c(=O)[nH]c1=O (stereo partly drawn)	> 100	> 500	> 500	> 100
Cc1cn([C@@H]2O[C@H](CO)C[C@H]2n2cncn2)c(=O)[nH]c1=O	> 100	> 500	> 500	> 100
Cc1cn([C@H]2C[C@@H](n3cncn3)[C@@H](CO)O2)c(=O)[nH]c1=O	> 100	> 500	> 500	> 100
Cc1cn([C@@H]2O[C@H](CO)[C@H](n3cncn3)C2O)c(=O)[nH]c1=O (stereo partly drawn)	> 100	> 500	> 500	> 100
